From ChEMBL document CHEMBL4130369, “Structure-activity relations of rosmarinic acid derivatives for the amyloid β aggregation inhibition and antioxidant properties” (Eur J Med Chem, 2017)
pEC50: −log10 of the molar value.

How the values were obtained:
[1] = Inhibition of butter milk XOD (unknown origin) at 10 uM using xanthine as substrate after 8 mins relative to control
Outline: (§1)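 Butter-milk xanthine oxidase in 100 mM phosphate buffer, pH 7.6, with compound added in DMSO. Reaction started with 500 μM xanthine (solution concentration) at rt and stopped after 8 min with 1N HCl. Absorbance at 290 nm was compared with enzyme-activity and blank wells to calculate % inhibition.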

[2] = target: T1, Amyloid-beta precursor protein (Homo sapiens, UniProt P05067); test: Inhibition of QD-labeled amyloid beta (1 to 42) (unknown origin) aggregation after 24 hrs by inverted fluorescence microscopic method
T1 sequence (P05067 whole entry): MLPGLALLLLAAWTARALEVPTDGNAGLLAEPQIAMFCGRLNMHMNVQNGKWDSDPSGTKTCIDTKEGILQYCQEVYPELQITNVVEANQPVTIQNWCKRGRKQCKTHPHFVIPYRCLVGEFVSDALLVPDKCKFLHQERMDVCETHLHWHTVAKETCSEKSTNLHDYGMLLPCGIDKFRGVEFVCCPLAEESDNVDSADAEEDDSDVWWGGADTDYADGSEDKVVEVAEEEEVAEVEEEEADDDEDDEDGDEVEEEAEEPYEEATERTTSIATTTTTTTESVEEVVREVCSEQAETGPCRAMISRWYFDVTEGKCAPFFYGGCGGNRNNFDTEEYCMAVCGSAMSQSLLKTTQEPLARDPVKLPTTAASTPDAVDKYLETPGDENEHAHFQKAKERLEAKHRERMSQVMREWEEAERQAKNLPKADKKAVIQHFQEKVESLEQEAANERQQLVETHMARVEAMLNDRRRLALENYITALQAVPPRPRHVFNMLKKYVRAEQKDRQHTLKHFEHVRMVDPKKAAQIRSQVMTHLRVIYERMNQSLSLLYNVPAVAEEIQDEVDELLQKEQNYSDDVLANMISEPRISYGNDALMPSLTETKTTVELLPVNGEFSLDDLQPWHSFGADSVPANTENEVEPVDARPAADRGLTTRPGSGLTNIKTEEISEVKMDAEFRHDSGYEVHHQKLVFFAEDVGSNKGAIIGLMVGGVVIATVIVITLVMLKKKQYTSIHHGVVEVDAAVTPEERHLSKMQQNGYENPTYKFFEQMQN
Outline: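 Modified MSHTS: 30 μM Aβ(1-42) plus 30 nM QD-labeled Aβ(1-42) with serial compound concentrations in PBS containing 5% EtOH and 3% DMSO, 37°C, 24 h. Coaggregates were imaged by inverted fluorescence microscopy with a color CCD. SD of pixel fluorescence in the well centre (100×100 pixels) was plotted against concentration, and EC50 was fitted by global EC50-shift fitting.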

[3] = Antioxidant activity assessed as inhibition of DPPH radical at 500 uM incubated for 20 mins measured for 60 mins relative to control; type: functional
Outline: (§2)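 DPPH (40 μL of 1 mM stock) in EtOH; test compound added from 2 mM or 10 mM DMSO stocks at rt. Absorbance at 517 nm read continuously for 60 min. Radical trapping capacity was calculated from the 20 min reading.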

[4] = Inhibition of butter milk XOD (unknown origin) at 100 uM using xanthine as substrate after 8 mins relative to control; outline: as §1
[5] = Antioxidant activity assessed as inhibition of DPPH radical at 100 uM incubated for 20 mins measured for 60 mins relative to control; type: functional; outline: as §2
[6] = Inhibition of butter milk XOD (unknown origin) at 1 uM using xanthine as substrate after 8 mins relative to control
Outline: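 Buttermilk xanthine oxidase in 100 mM phosphate buffer pH 7.6 was mixed with compound in DMSO. The reaction was started with xanthine solution (500 μM as added) and run at rt for 8 min, then stopped with 1N HCl. Absorbance was read at 290 nm, and % inhibition was calculated against enzyme-activity and blank wells.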

[7] = target: T1, Amyloid-beta precursor protein; test: Inhibition of QD-labeled amyloid beta (1 to 42) (unknown origin) aggregation assessed as lag time of aggregation at 5.13 uM after 24 hrs by inverted fluorescence microscopic method (reference value: 4.44 mins)
[8] = target: T1, Amyloid-beta precursor protein; test: Inhibition of QD-labeled amyloid beta (1 to 42) (unknown origin) aggregation assessed as change in fluorescence at 5.13 uM after 24 hrs by inverted fluorescence microscopic method (reference value: 6.77)
Outline: (§3)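 Aβ(1-42) (30 μM) was co-incubated with 30 nM QD-labeled Aβ(1-42) and compound in PBS containing 5% EtOH and 3% DMSO at 37°C for 24 h. Coaggregates were imaged by inverted fluorescence microscope with a colour CCD camera. The read-out was the SD of fluorescence intensity over the central 100 × 100 pixels. Aggregation parameters came from Boltzmann fitting of SD versus time, compared with the no-inhibitor control.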

[9] = target: T1, Amyloid-beta precursor protein; test: Inhibition of QD-labeled amyloid beta (1 to 42) (unknown origin) aggregation assessed as aggregation growth rate at 5.13 uM after 24 hrs by inverted fluorescence microscopic method (reference value: 0.533 /min)
[10] = target: T1, Amyloid-beta precursor protein; test: Inhibition of QD-labeled amyloid beta (1 to 42) (unknown origin) aggregation assessed as lag time of aggregation at 20.3 uM after 24 hrs by inverted fluorescence microscopic method (reference value: 4.44 mins)
[11] = target: T1, Amyloid-beta precursor protein; test: Inhibition of QD-labeled amyloid beta (1 to 42) (unknown origin) aggregation assessed as aggregation growth rate at 20.3 uM after 24 hrs by inverted fluorescence microscopic method (reference value: 0.533 /min)
[12] = target: T1, Amyloid-beta precursor protein; test: Inhibition of QD-labeled amyloid beta (1 to 42) (unknown origin) aggregation assessed as change in fluorescence at 20.3 uM after 24 hrs by inverted fluorescence microscopic method (reference value: 6.77); outline: as §3

With `CCCOC(=O)/C=C/c1ccc(O)c(O)c1` as the compound, how does the inhibition [1] read?
The inhibition was less than 10%.

What about the pEC50 [2] of the same compound?
Its pEC50 is 4.61.

What about the inhibition [3] of the same compound?
Its inhibition is 63%.

What about the inhibition [4] of the same compound?
The inhibition was 61%.

And the inhibition [5]?
The inhibition was 46%.

Which results are given for `O=C(/C=C/c1ccccc1)OCCc1ccc(O)c(O)c1`?
inhibition [1]: < 10%; pEC50 [2]: 5.10; inhibition [3]: 56%; inhibition [4]: 22%; inhibition [5]: 40%

Which inhibition [1] does the source give for `O=C(/C=C/c1ccc(O)c(O)c1)OCCc1ccc(O)c(O)c1` here?
Its inhibition is 26%.

And the pEC50 [2]?
Its pEC50 is 4.69.

And the inhibition [3]?
The inhibition was 46%.

And the inhibition [4]?
Its inhibition is 80%.

And the inhibition [5]?
Its inhibition is 37%.

With `O=C(CCc1ccc(O)c(O)c1)OCCc1ccc(O)c(O)c1` as the compound, how does the inhibition [1] read?
The inhibition was less than 10%.

What about the pEC50 [2] of the same compound?
The pEC50 was 4.83.

What about the inhibition [3] of the same compound?
The inhibition was 49%.

What about the inhibition [4] of the same compound?
The inhibition was 21%.

What about the inhibition [5] of the same compound?
Its inhibition is 37%.

With `O=C(/C=C/c1ccc(O)c(O)c1)OCCCCCCO` as the compound, how does the inhibition [1] read?
Its inhibition is less than 10%.

And the pEC50 [2]?
Its pEC50 is 4.26.

And the inhibition [3]?
Its inhibition is 55%.

And the inhibition [4]?
Its inhibition is 51%.

And the inhibition [5]?
Its inhibition is 42%.

Which results are given for `COc1ccc(CCOC(=O)/C=C/c2ccc(O)c(O)c2)cc1OC`?
inhibition [1]: 50%; pEC50 [2]: 4.40; inhibition [3]: 59%; inhibition [4]: 43%; inhibition [5]: 43%

Which inhibition [1] does the source give for `O=C(CCc1ccccc1)OCCc1ccc(O)c(O)c1` here?
Its inhibition is less than 10%.

What about the pEC50 [2] of the same compound?
Its pEC50 is 5.23.

What about the inhibition [3] of the same compound?
The inhibition was 54%.

And the inhibition [4]?
Its inhibition is less than 10%.

And the inhibition [5]?
The inhibition was 38%.

For `Oc1ncnc2[nH]ncc12`, which inhibition [6] is on record?
The inhibition was less than 10%.

What about the inhibition [1] of the same compound?
Its inhibition is greater than 90%.

Which inhibition [1] does the source give for `O=C(/C=C/c1ccc(O)c(O)c1)OCCCCCO` here?
Its inhibition is less than 10%.

What about the pEC50 [2] of the same compound?
The pEC50 was 4.10.

And the inhibition [3]?
The inhibition was 54%.

What about the inhibition [4] of the same compound?
Its inhibition is 84%.

And the inhibition [5]?
Its inhibition is 41%.

Which inhibition [3] does the source give for `CC1=NN(c2ccccc2)C(=O)C1` here?
Its inhibition is 71 to 75%.

What about the inhibition [5] of the same compound?
The inhibition was 50 to 53%.

Which inhibition [1] does the source give for `O=C(CCc1ccccc1)OCCc1ccccc1` here?
The inhibition was less than 10%.

What about the pEC50 [2] of the same compound?
Its pEC50 is 2.34.

What about the inhibition [3] of the same compound?
The inhibition was less than 10%.

And the inhibition [4]?
Its inhibition is less than 10%.

And the inhibition [5]?
The inhibition was less than 10%.

With `CCCCOC(=O)/C=C/c1ccc(O)c(O)c1` [BUTYL CAFFEATE] as the compound, how does the inhibition [1] read?
Its inhibition is less than 10%.

And the pEC50 [2]?
The pEC50 was 4.92.

And the inhibition [3]?
The inhibition was 62%.

What about the inhibition [4] of the same compound?
The inhibition was greater than 90%.

And the inhibition [5]?
Its inhibition is 46%.

With `O=C(/C=C/c1ccc(O)c(O)c1)OCCc1ccccc1` [CAFFEIC ACID PHENETHYL ESTER] as the compound, how does the inhibition [1] read?
Its inhibition is less than 10%.

And the pEC50 [2]?
Its pEC50 is 5.08.

And the inhibition [3]?
Its inhibition is 51%.

And the inhibition [4]?
Its inhibition is 62%.

What about the inhibition [5] of the same compound?
The inhibition was 35%.

For `CCCCCCOC(=O)/C=C/c1ccc(O)c(O)c1` [HEXYLCAFFEATE], which inhibition [1] is on record?
The inhibition was 10%.

And the TIME [7]?
The TIME was 0.0183 h.

What about the Flu intensity [8] of the same compound?
The Flu intensity was 3.68.

What about the pEC50 [2] of the same compound?
The pEC50 was 5.29.

What about the K [9] of the same compound?
Its K is 0.19 min⁻¹.

And the inhibition [3]?
Its inhibition is 61%.

And the inhibition [4]?
Its inhibition is less than 10%.

What about the inhibition [5] of the same compound?
Its inhibition is 45%.

With `CCCCCCC(=O)/C=C/c1ccc(O)c(O)c1` as the compound, how does the inhibition [1] read?
Its inhibition is 12%.

What about the pEC50 [2] of the same compound?
Its pEC50 is 5.55.

And the inhibition [3]?
The inhibition was 62%.

What about the inhibition [4] of the same compound?
Its inhibition is 76%.

What about the inhibition [5] of the same compound?
Its inhibition is 48%.

What does the source list for `COc1ccc(CCOC(=O)CCc2ccccc2)cc1OC`?
inhibition [1]: < 10%; pEC50 [2]: 3.56; inhibition [3]: < 10%; inhibition [4]: < 10%; inhibition [5]: < 10%

Which inhibition [1] does the source give for `CCCCCCCOC(=O)/C=C/c1ccc(O)c(O)c1` here?
The inhibition was 11%.

And the pEC50 [2]?
Its pEC50 is 4.98.

What about the inhibition [3] of the same compound?
Its inhibition is 63%.

And the inhibition [4]?
The inhibition was 25%.

What about the inhibition [5] of the same compound?
The inhibition was 46%.

Which inhibition [1] does the source give for `CCCCCCCCCOC(=O)/C=C/c1ccc(O)c(O)c1` here?
The inhibition was less than 10%.

And the pEC50 [2]?
Its pEC50 is 5.02.

What about the inhibition [3] of the same compound?
Its inhibition is 61%.

And the inhibition [4]?
Its inhibition is 40%.

And the inhibition [5]?
The inhibition was 45%.

Which results are given for `NC(=O)C(Cc1ccc(O)c(O)c1)OC(=O)/C=C/c1ccc(O)c(O)c1` (stereo not given)?
inhibition [1]: 38%; pEC50 [2]: 4.66; inhibition [3]: 48%; inhibition [4]: 82%; inhibition [5]: 39%

For `O=C(/C=C/c1ccc(O)c(O)c1)NCCc1ccc(O)c(O)c1`, which inhibition [1] is on record?
The inhibition was less than 10%.

And the pEC50 [2]?
The pEC50 was 4.16.

What about the inhibition [3] of the same compound?
Its inhibition is 64%.

And the inhibition [4]?
Its inhibition is 30%.

And the inhibition [5]?
The inhibition was 47%.

For `C=CCOC(=O)/C=C/c1ccc(O)c(O)c1`, which inhibition [1] is on record?
Its inhibition is less than 10%.

What about the pEC50 [2] of the same compound?
The pEC50 was 4.63.

And the inhibition [3]?
The inhibition was 62%.

What about the inhibition [4] of the same compound?
The inhibition was 22%.

What about the inhibition [5] of the same compound?
Its inhibition is 46%.

Which inhibition [1] does the source give for `CCCCCOC(=O)/C=C/c1ccc(O)c(O)c1` here?
The inhibition was 11%.

And the pEC50 [2]?
Its pEC50 is 5.59.

What about the inhibition [3] of the same compound?
Its inhibition is 62%.

And the inhibition [4]?
Its inhibition is greater than 90%.

And the inhibition [5]?
Its inhibition is 46%.

What does the source list for `O=C(/C=C/c1ccccc1)OCCc1ccccc1` [PHENETHYL CINNAMATE]?
inhibition [1]: < 10%; pEC50 [2]: 2.98; inhibition [3]: < 10%; inhibition [4]: < 10%; inhibition [5]: < 10%

For `COC(=O)/C=C/c1ccc(O)c(O)c1` [METHYLCAFFEATE], which inhibition [1] is on record?
Its inhibition is less than 10%.

And the pEC50 [2]?
The pEC50 was 4.17.

And the inhibition [3]?
Its inhibition is 64%.

And the inhibition [4]?
The inhibition was 65%.

And the inhibition [5]?
Its inhibition is 48%.

Which results are given for `O=C(O)/C=C/c1ccc(O)c(O)c1` [CAFFEIC ACID]?
inhibition [1]: < 10%; pEC50 [2]: 3.67; inhibition [3]: 63%; inhibition [4]: < 10%; inhibition [5]: 49%

For `O=C(/C=C/c1ccc(O)c(O)c1)O[C@H](Cc1ccc(O)c(O)c1)C(=O)O` [ROSMARINIC ACID], which TIME [10] is on record?
Its TIME is 0.093 h.

What about the inhibition [1] of the same compound?
The inhibition was less than 10%.

What about the pEC50 [2] of the same compound?
Its pEC50 is 4.69.

And the inhibition [3]?
Its inhibition is 66%.

And the inhibition [4]?
The inhibition was 27%.

What about the inhibition [5] of the same compound?
Its inhibition is 47%.

What about the K [11] of the same compound?
The K was 0.508 min⁻¹.

What about the Flu intensity [12] of the same compound?
The Flu intensity was 3.4.

For `CCCCCNC(=O)/C=C/c1ccc(O)c(O)c1`, which inhibition [1] is on record?
Its inhibition is less than 10%.

And the pEC50 [2]?
Its pEC50 is 4.94.

And the inhibition [3]?
Its inhibition is 53%.

And the inhibition [4]?
Its inhibition is 33%.

And the inhibition [5]?
Its inhibition is 40%.
